Laboratory results as given in ChEMBL document CHEMBL1817611, “Synthesis, antitubercular activity, and SAR study of N-substituted-phenylamino-5-methyl-1H-1,2,3-triazole-4-carbohydrazides” (2011).
≈ marks a conversion by molar mass, not a printed value.

Test system: Mycobacterium tuberculosis
Assay: Antitubercular activity against Mycobacterium tuberculosis H37Rv ATCC 27294 by microplate alamar blue assay
Assay type: functional
Summary of the method: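 Resazurin-based (Alamar Blue) colorimetric redox indicator used to assess growth of M. tuberculosis H37Rv. MIC (µg/mL) is taken as the lowest drug concentration that prevents a colour change from blue (no growth) to pink (growth).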

| SMILES | MIC |
| --- | --- |
| Cc1c(C(=O)N/N=C/c2ccccc2)nnn1Nc1ccc(Br)cc1 | > 100 µg/mL |
| Cc1c(C(=O)N/N=C/c2ccccc2)nnn1Nc1ccc(F)cc1 | > 100 µg/mL |
| Cc1c(C(=O)N/N=C/c2ccc(Br)s2)nnn1Nc1ccc(Br)cc1 | > 100 µg/mL |
| Cc1c(C(=O)N/N=C/c2ccc(Br)s2)nnn1Nc1ccc(F)cc1 | > 100 µg/mL |
| Cc1c(C(=O)N/N=C/c2ccco2)nnn1Nc1ccc(Br)cc1 | 25.5 µg/mL (≈ 65.5 µM) |
| Cc1c(C(=O)N/N=C/c2ccco2)nnn1Nc1ccc(F)cc1 | 12.5 µg/mL (≈ 38.1 µM) |
| Cc1c(C(=O)N/N=C/c2ccc([N+](=O)[O-])o2)nnn1Nc1ccc(Br)cc1 | 6.25 µg/mL (≈ 14.4 µM) |
| Cc1c(C(=O)N/N=C/c2ccc([N+](=O)[O-])o2)nnn1Nc1ccc(F)cc1 | 5 µg/mL (≈ 13.4 µM) |
| Cc1c(C(=O)N/N=C/c2ccc([N+](=O)[O-])o2)nnn1Nc1ccccc1 | 2.5 µg/mL (≈ 7.04 µM) |
| Cc1c(C(=O)N/N=C/c2ccc(Br)s2)nnn1Nc1ccccc1 | 12.5 µg/mL (≈ 30.8 µM) |
| Cc1c(C(=O)N/N=C/c2ccc([N+](=O)[O-])o2)nnn1Nc1ccc(Cl)cc1 | 5 µg/mL (≈ 12.8 µM) |
| Cc1c(C(=O)N/N=C/c2ccccc2)nnn1Nc1ccc(Cl)cc1 | > 100 µg/mL |
| Cc1c(C(=O)N/N=C/c2ccccc2)nnn1Nc1ccccc1 | > 100 µg/mL |
| Cc1c(C(=O)N/N=C/c2ccc(Br)s2)nnn1Nc1ccc(Cl)cc1 | > 100 µg/mL |
| Cc1c(C(=O)N/N=C/c2ccco2)nnn1Nc1ccc(Cl)cc1 | 12.5 µg/mL (≈ 36.3 µM) |
| Cc1c(C(=O)N/N=C/c2ccco2)nnn1Nc1ccccc1 | 5 µg/mL (≈ 16.1 µM) |
| CC[C@@H](CO)NCCN[C@@H](CC)CO [ETHAMBUTOL] | 2 µg/mL (≈ 9.79 µM) |
| CC(C)CCOc1ccc(NC(=S)Nc2ccc(OCCC(C)C)cc2)cc1 [TIOCARLIDE] | 2.5 µg/mL (≈ 6.24 µM) |
